Source: ChEMBL document CHEMBL1138564, “Microwave-induced synthesis and anti-microbial activities of 7,10,11,12-tetrahydrobenzo[c]acridin-8(9H)-one derivatives” (2009)
In brackets after ≈: the same amount, converted by molar mass. Activity calls are given as the source filed them. The calls are words filed in the database; no cut-off is given here.

Experiments:
[1] = tested on: Rhodococcus corynebacterioides; assay: Antimicrobial activity against Corynebacterium rubrum NCIM 2252 at 1000 ug/disk after 24 hrs by disk diffusion method; type: functional; conditions: Rhodococcoides corynebacterioides
In short: (§1)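 Disc diffusion on Mueller–Hinton agar. 100 µl of bacterial suspension at 10⁸ CFU/ml is spread on the plate. Discs carry test compounds at two loadings, dissolved in DMSO; DMSO alone serves as negative control. Ofloxacin disc is the positive reference. Plates are incubated at 37 °C for 24 h, and the inhibition zone diameter is measured.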

Bacillus subtilis [2] = assay: Antimicrobial activity against Bacillus subtilis NCIM 2063 at 1000 ug/disk after 24 hrs by disk diffusion method; type: functional; conditions: NCIM 2063, 24 h, read-out: DIZ; in short: as §1
Pseudomonas aeruginosa [3] = assay: Antimicrobial activity against Pseudomonas aeruginosa NCIM 2200 at 500 ug/disk after 24 hrs by disk diffusion method; type: functional
In short: (§2)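 Disc diffusion. 100 µl of bacterial suspension at 10⁸ CFU/ml was spread on Mueller–Hinton agar. Discs loaded with test compound dissolved in DMSO were placed on the lawn, with a DMSO-only disc as negative control. Plates were incubated at 37 °C for 24 h, and the inhibition zone diameter was measured.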

Salmonella typhimurium [4] = assay: Antimicrobial activity against Salmonella Typhimurium NCIM 2501 at 1000 ug/disk after 24 hrs by disk diffusion method; type: functional; conditions: Salmonella enterica subsp. enterica serovar Typhimurium; in short: as §2
Escherichia coli [5] = assay: Antimicrobial activity against Escherichia coli NCIM 2065 at 500 ug/disk after 24 hrs by disk diffusion method; type: functional; conditions: NCIM 2065, 24 h, read-out: DIZ; in short: as §1
Aliivibrio fischeri [6] = assay: Antimicrobial activity against Vibrio fischeri NCIM 2154 at 1000 ug/disk after 24 hrs by disk diffusion method; type: functional; in short: as §2
Escherichia coli [7] = assay: Antimicrobial activity against Escherichia coli NCIM 2065 after 24 hrs by serial dilution method; type: functional; conditions: NCIM 2065, 24 h
In short: (§3)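 Broth dilution MIC in nutrient broth, run only for organisms found sensitive in disc diffusion. Compounds are two-fold serially diluted in 1 ml sterile broth per tube, spanning 3.9 to 1000. Inoculated tubes are incubated at 37 °C for 24 h.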

Proteus vulgaris [8] = assay: Antimicrobial activity against Proteus vulgaris NCIM 2027 at 1000 ug/disk after 24 hrs by disk diffusion method; type: functional; in short: as §1
Aspergillus flavus [9] = assay: Antimicrobial activity against Aspergillus flavus NCIM 902 at 1000 ug/disk after 72 hrs by disk diffusion method; type: functional; conditions: NCIM 902, 72 h, read-out: DIZ
In short: (§4)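 Disc diffusion on Sabouraud's dextrose agar. 100 µl of fungal suspension at 10⁶ CFU/ml is spread on the plate. Discs carry test compounds at two loadings in DMSO; DMSO alone is the negative control. Clotrimazole disc is the positive reference. Plates are incubated at 27 °C for 72 h, and the zone of inhibition diameter is measured.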

Aspergillus flavus [10] = assay: Antimicrobial activity against Aspergillus flavus NCIM 902 after 72 hrs by serial dilution method; type: functional; conditions: NCIM 535, 72 h, in the assay text read “NCIM 535” for “NCIM 902”
In short: (§5)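 MIC by broth dilution in Sabouraud's dextrose broth, only for fungi sensitive in disc diffusion. Two-fold serial dilutions of compounds are made in 1 ml broth per tube, range 3.9 to 1000. Inoculated tubes are incubated at 27 °C for 72 h.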

Proteus vulgaris [11] = assay: Antimicrobial activity against Proteus vulgaris NCIM 2027 at 500 ug/disk after 24 hrs by disk diffusion method; type: functional; in short: as §1
Aspergillus parasiticus [12] = assay: Antimicrobial activity against Aspergillus parasiticus NCIM 904 at 1000 ug/disk after 72 hrs by disk diffusion method; type: functional; conditions: NCIM 904, 72 h, read-out: DIZ; in short: as §4
Penicillium chrysogenum [13] = assay: Antimicrobial activity against Penicillium chrysogenum NCIM 707 at 500 ug/disk after 72 hrs by disk diffusion method; type: functional; in short: as §4
Bacillus cereus [14] = assay: Antimicrobial activity against Bacillus cereus NCIM 2155 at 1000 ug/disk after 24 hrs by disk diffusion method; type: functional; conditions: NCIM 2155, 24 h, read-out: DIZ; in short: as §1
Aspergillus niger [15] = assay: Antimicrobial activity against Aspergillus niger NCIM 1196 at 1000 ug/disk after 72 hrs by disk diffusion method
Aspergillus fumigatus [16] = assay: Antimicrobial activity against Aspergillus fumigatus NCIM 902 at 1000 ug/disk after 72 hrs by disk diffusion method; type: functional; conditions: NCIM 902, 72 h, read-out: DIZ; in short: as §4
Rhodotorula mucilaginosa [17] = assay: Antimicrobial activity against Rhodotorula rubra NCIM 3174 after 72 hrs by serial dilution method; type: functional; conditions: NCIM 3174, 72 h
In short: (§6)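 MIC by broth dilution in Sabouraud's dextrose broth, run only on fungi found sensitive in the disc assay. Twofold serial dilutions were made in 1 ml broth per tube, covering 3.9 to 1000. Inoculated tubes were incubated at 27 °C for 72 h.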

Aspergillus parasiticus [18] = assay: Antimicrobial activity against Aspergillus parasiticus NCIM 904 after 72 hrs by serial dilution method; type: functional; conditions: NCIM 904, 72 h; in short: as §5
Bacillus cereus [19] = assay: Antimicrobial activity against Bacillus cereus NCIM 2155 after 24 hrs by serial dilution method; type: functional; conditions: NCIM 2155, 24 h; in short: as §3
Trichoderma viride [20] = assay: Antimicrobial activity against Trichoderma viride NCIM 1195 at 1000 ug/disk after 72 hrs by disk diffusion method; type: functional; conditions: NCIM 1195, 72 h, read-out: DIZ
In short: (§7)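 Fungal disc diffusion. 100 µl of suspension at 10⁶ CFU/ml was spread on Sabouraud's dextrose agar. Discs carrying test compound in DMSO were applied, with a DMSO-only disc as negative control. Plates were incubated at 27 °C for 72 h, and the zone of inhibition diameter was measured.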

Staphylococcus [21] = assay: Antimicrobial activity against Staphylococcus albus NCIM 2178 at 1000 ug/disk after 24 hrs by disk diffusion method; type: functional; in short: as §2
Lipomyces lipofer [22] = assay: Antimicrobial activity against Lipomyces lipofer NCIM 3252 at 500 ug/disk after 72 hrs by disk diffusion method; type: functional; in short: as §4
[23] = tested on: Rhodococcus corynebacterioides; assay: Antimicrobial activity against Corynebacterium rubrum NCIM 2252 at 500 ug/disk after 24 hrs by disk diffusion method; type: functional; conditions: Rhodococcoides corynebacterioides; in short: as §1
Trichoderma viride [24] = assay: Antimicrobial activity against Trichoderma viride NCIM 1195 at 500 ug/disk after 72 hrs by disk diffusion method; type: functional; conditions: NCIM 1195, 72 h, read-out: DIZ; in short: as §7
Aliivibrio fischeri [25] = assay: Antimicrobial activity against Vibrio fischeri NCIM 2154 at 500 ug/disk after 24 hrs by disk diffusion method; type: functional; in short: as §2
Bacillus cereus [26] = assay: Antimicrobial activity against Bacillus cereus NCIM 2155 at 500 ug/disk after 24 hrs by disk diffusion method; type: functional; conditions: NCIM 2155, 24 h, read-out: DIZ; in short: as §1
Bacillus subtilis [27] = assay: Antimicrobial activity against Bacillus subtilis NCIM 2063 after 24 hrs by serial dilution method; type: functional; conditions: NCIM 2063, 24 h; in short: as §3
Rhodotorula mucilaginosa [28] = assay: Antimicrobial activity against Rhodotorula rubra NCIM 3174 at 1000 ug/disk after 72 hrs by disk diffusion method; type: functional; conditions: NCIM 3174, 72 h, read-out: DIZ; in short: as §7
Aspergillus fumigatus [29] = assay: Antimicrobial activity against Aspergillus fumigatus NCIM 902 at 500 ug/disk after 72 hrs by disk diffusion method; type: functional; in short: as §4
Klebsiella aerogenes [30] = assay: Antimicrobial activity against Klebsiella aerogenes NCIM 2239 at 1000 ug/disk after 24 hrs by disk diffusion method; type: functional; in short: as §1
Bacillus subtilis [31] = assay: Antimicrobial activity against Bacillus subtilis NCIM 2063 at 500 ug/disk after 24 hrs by disk diffusion method; type: functional; conditions: NCIM 2063, 24 h, read-out: DIZ; in short: as §1
Trichoderma viride [32] = assay: Antimicrobial activity against Trichoderma viride NCIM 1195 after 72 hrs by serial dilution method; type: functional; conditions: NCIM 1195, 72 h; in short: as §6
Rhodotorula mucilaginosa [33] = assay: Antimicrobial activity against Rhodotorula rubra NCIM 3174 at 500 ug/disk after 72 hrs by disk diffusion method; type: functional; conditions: NCIM 3174, 72 h, read-out: DIZ; in short: as §7
Lipomyces lipofer [34] = assay: Antimicrobial activity against Lipomyces lipofer NCIM 3252 at 1000 ug/disk after 72 hrs by disk diffusion method; type: functional; in short: as §4
Pseudomonas aeruginosa [35] = assay: Antimicrobial activity against Pseudomonas aeruginosa NCIM 2200 at 1000 ug/disk after 24 hrs by disk diffusion method; type: functional; in short: as §1
Aspergillus niger [36] = assay: Antimicrobial activity against Aspergillus niger NCIM 1196 at 500 ug/disk after 72 hrs by disk diffusion method
Klebsiella aerogenes [37] = assay: Antimicrobial activity against Klebsiella aerogenes NCIM 2239 at 500 ug/disk after 24 hrs by disk diffusion method; type: functional; in short: as §1
Aspergillus fumigatus [38] = assay: Antimicrobial activity against Aspergillus fumigatus NCIM 902 after 72 hrs by serial dilution method; type: functional; conditions: NCIM 902, 72 h; in short: as §5
Penicillium chrysogenum [39] = assay: Antimicrobial activity against Penicillium chrysogenum NCIM 707 at 1000 ug/disk after 72 hrs by disk diffusion method; type: functional; in short: as §4
Salmonella typhimurium [40] = assay: Antimicrobial activity against Salmonella Typhimurium NCIM 2501 at 500 ug/disk after 24 hrs by disk diffusion method; type: functional; conditions: Salmonella enterica subsp. enterica serovar Typhimurium; in short: as §2
Aspergillus parasiticus [41] = assay: Antimicrobial activity against Aspergillus parasiticus NCIM 904 at 500 ug/disk after 72 hrs by disk diffusion method; type: functional; conditions: NCIM 904, 72 h, read-out: DIZ; in short: as §4
Aspergillus flavus [42] = assay: Antimicrobial activity against Aspergillus flavus NCIM 902 at 500 ug/disk after 72 hrs by disk diffusion method; type: functional; conditions: NCIM 902, 72 h, read-out: DIZ; in short: as §4
Escherichia coli [43] = assay: Antimicrobial activity against Escherichia coli NCIM 2065 at 1000 ug/disk after 24 hrs by disk diffusion method; type: functional; conditions: NCIM 2065, 24 h, read-out: DIZ; in short: as §1
Staphylococcus [44] = assay: Antimicrobial activity against Staphylococcus albus NCIM 2178 at 500 ug/disk after 24 hrs by disk diffusion method; type: functional; in short: as §2

In the case of `O=C1CCCC2=C1C(c1ccccc1)c1ccc3ccccc3c1N2` (centres undefined), the “diameter of the inhibition zone (DIZ)” value [1] is reported as “inactive”, the zone of inhibition at 1000 µg/disc (Bacillus subtilis [2]) is reported as 10 mm and the “diameter of the inhibition zone (DIZ)” value (Pseudomonas aeruginosa [3]) is reported as “inactive”. For the same compound, the “diameter of the inhibition zone (DIZ)” value (Salmonella typhimurium [4]) was “inactive”, the zone of inhibition at 500 µg/disc (Escherichia coli [5]) was 8 mm and the “diameter of the inhibition zone (DIZ)” value (Aliivibrio fischeri [6]) was “inactive”. The MIC (Escherichia coli [7]) was 125 µg/mL (≈ 384 µM), the “diameter of the inhibition zone (DIZ)” value (Proteus vulgaris [8]) was “inactive” and the zone of inhibition at 1000 µg/disc (Aspergillus flavus [9]) was 10 mm. The MIC (Aspergillus flavus [10]) was 62.5 µg/mL (≈ 192 µM), the “diameter of the inhibition zone (DIZ)” value (Proteus vulgaris [11]) was “inactive” and the zone of inhibition at 1000 µg/disc (Aspergillus parasiticus [12]) was 9 mm. The “diameter of the inhibition zone (DIZ)” value (Penicillium chrysogenum [13]) was “inactive”, the zone of inhibition at 1000 µg/disc (Bacillus cereus [14]) was 9 mm and the “diameter of the inhibition zone (DIZ)” value (Aspergillus niger [15]) was “inactive”. For the same compound, the zone of inhibition at 1000 µg/disc (Aspergillus fumigatus [16]) was 11 mm, the MIC (Rhodotorula mucilaginosa [17]) was 31.2 µg/mL (≈ 95.9 µM) and the MIC (Aspergillus parasiticus [18]) was 62.5 µg/mL (≈ 192 µM). The MIC (Bacillus cereus [19]) was 125 µg/mL (≈ 384 µM), the zone of inhibition at 1000 µg/disc (Trichoderma viride [20]) was 12 mm and the “diameter of the inhibition zone (DIZ)” value (Staphylococcus [21]) was “inactive”. For the same compound, the “diameter of the inhibition zone (DIZ)” value (Lipomyces lipofer [22]) was “inactive”, the “diameter of the inhibition zone (DIZ)” value [23] was “inactive” and the zone of inhibition at 500 µg/disc (Trichoderma viride [24]) was 11 mm. For the same compound, the “diameter of the inhibition zone (DIZ)” value (Aliivibrio fischeri [25]) was “inactive”, the zone of inhibition at 500 µg/disc (Bacillus cereus [26]) was 8 mm and the MIC (Bacillus subtilis [27]) was 62.5 µg/mL (≈ 192 µM). For the same compound, the zone of inhibition at 1000 µg/disc (Rhodotorula mucilaginosa [28]) was 12 mm, the “diameter of the inhibition zone (DIZ)” value (Aspergillus fumigatus [29]) was “inactive” and the “diameter of the inhibition zone (DIZ)” value (Klebsiella aerogenes [30]) was “inactive”. The zone of inhibition at 500 µg/disc (Bacillus subtilis [31]) was 8 mm, the MIC (Trichoderma viride [32]) was 31.2 µg/mL (≈ 95.9 µM) and the zone of inhibition at 500 µg/disc (Rhodotorula mucilaginosa [33]) was 8 mm. The “diameter of the inhibition zone (DIZ)” value (Lipomyces lipofer [34]) was “inactive”, the “diameter of the inhibition zone (DIZ)” value (Pseudomonas aeruginosa [35]) was “inactive” and the “diameter of the inhibition zone (DIZ)” value (Aspergillus niger [36]) was “inactive”. The “diameter of the inhibition zone (DIZ)” value (Klebsiella aerogenes [37]) was “inactive”, the MIC (Aspergillus fumigatus [38]) was 62.5 µg/mL (≈ 192 µM) and the “diameter of the inhibition zone (DIZ)” value (Penicillium chrysogenum [39]) was “inactive”. The “diameter of the inhibition zone (DIZ)” value (Salmonella typhimurium [40]) was “inactive”, the zone of inhibition at 500 µg/disc (Aspergillus parasiticus [41]) was 7 mm and the zone of inhibition at 500 µg/disc (Aspergillus flavus [42]) was 9 mm. The zone of inhibition at 1000 µg/disc (Escherichia coli [43]) was 9 mm and the “diameter of the inhibition zone (DIZ)” value (Staphylococcus [44]) was “inactive”.
